Assays:
Coxsackievirus B3 [1] = assay: Antiviral activity against wild type Coxsackievirus B3 97927 infected in human HeLa cell line assessed as inhibition of virus-induced cytopathic effect measured after 48 hrs by crystal violet uptake assay; format: functional, organism-based; conditions: read-out: IC50
Outline: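 Coxsackievirus B3 infection of 2-day-old HeLa Ohio monolayers in 2% FCS medium. Half-log dilutions from 100 μM added just before infection; guanidine hydrochloride served as positive control. Antiviral activity calculated per Pauwels; IC50 is the mean of at least 3 separate tests.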

rhinovirus B14 = assay: Antiviral activity against Rhinovirus B14 infected in human HeLa cell line assessed as inhibition of virus-induced cytopathic effect measured after 72 hrs by crystal violet uptake assay; format: functional, organism-based
Outline: (§1)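 HeLa Ohio monolayers, 1 day old, in 2% FCS medium. Compound added as serial half-log dilutions from 100 μM immediately before rhinovirus infection. Activity calculated per Pauwels; IC50 is the mean of at least 3 experiments.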

Coxsackievirus B3 [2] = assay: Antiviral activity against pleconaril-resistant Coxsackievirus B3 97927 11207K/I1092 mutant infected in human HeLa cell line assessed as inhibition of virus-induced cytopathic effect measured after 48 hrs by crystal violet uptake assay; format: functional, organism-based
Outline: (§2)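 HeLa Ohio monolayers, 2 days old and confluent, in MEM with 2% FCS. Serial half-log compound dilutions from 100 μM were added just before CVB3 infection. Activity was calculated per Pauwels against six cell and six virus controls; mean IC50 from ≥3 experiments.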

Coxsackievirus B3 [3] = assay: Antiviral activity against pleconaril-resistant Coxsackievirus B3 97927 11207T/I1092 mutant infected in human HeLa cell line assessed as inhibition of virus-induced cytopathic effect measured after 48 hrs by crystal violet uptake assay; format: functional, organism-based; outline: as §2
Coxsackievirus B3 [4] = assay: Antiviral activity against pleconaril-resistant Coxsackievirus B3 97927 11207M/I1092 mutant infected in human HeLa cell line assessed as inhibition of virus-induced cytopathic effect measured after 48 hrs by crystal violet uptake assay; format: functional, organism-based; outline: as §2
Coxsackievirus B3 [5] = assay: Antiviral activity against Coxsackievirus B3 Nancy infected in human HeLa cell line assessed as inhibition of virus-induced cytopathic effect measured after 48 hrs by crystal violet uptake assay; format: functional, organism-based; outline: as §2
HeLa = assay: (§3) Cytotoxicity against human HeLa cells assessed as reduction in cell viability incubated for 72 hrs measured by crystal violet based micro plate reader method; conditions: hela, 72 h
Outline: (§4)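 Two-day-old confluent HeLa Ohio monolayers exposed to half-log dilutions (100 μM downward) in 2% FCS medium for 72 h at 37 °C, 5% CO2. Cells fixed and stained with crystal violet/formalin, dye eluted with acidified citrate-ethanol, OD read at 550/630 nm. Viability expressed relative to six mock-treated controls; CC50 is the mean of at least 3 tests.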

rhinovirus A2 = assay: Antiviral activity against Rhinovirus A2 infected in human HeLa cell line assessed as inhibition of virus-induced cytopathic effect measured after 72 hrs by crystal violet uptake assay; format: functional, organism-based; outline: as §1
rhinovirus B5 = assay: Antiviral activity against Rhinovirus B5 infected in human HeLa cell line assessed as inhibition of virus-induced cytopathic effect measured after 72 hrs by crystal violet uptake assay; format: functional, organism-based
Outline: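 HeLa Ohio monolayers, 1 day old, in 2% FCS medium. Compound added as serial half-log dilutions from 100 μM immediately before rhinovirus infection. CPE read at 72 h by crystal violet staining, elution and OD 550/630 nm, with six cell and six virus controls per plate. Activity calculated per Pauwels; IC50 is the mean of at least 3 experiments.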

[6] = as §3; conditions: HeLa cells; outline: as §4
[7] = Mutagenicity in Escherichia coli PQ37 at 10 mg/ml by SOS-chromotest; format: toxicity
[8] = Genotoxicity in Escherichia coli PQ37 assessed as zone of inhibition at 10 mg/ml measured on day 3 by SOS-chromo0test relative to control; format: toxicity; conditions: 72 h, time 3 day
[9] = Enterovirus B, 97927, HeLa, 48 h
[10] = Rhinovirus B, HeLa, 72 h, read-out: IC50
[11] = Enterovirus B, Nancy, HeLa, 48 h, read-out: IC50
[12] = Rhinovirus A, HeLa, 72 h, read-out: IC50

Structure (SMILES)	IC50 (Coxsackievirus B3 [1]; [9]) [nM]	IC50 (rhinovirus B14; [10]) [nM]	IC50 (Coxsackievirus B3 [2]; read-out: IC50) [nM]	IC50 (Coxsackievirus B3 [3]; read-out: IC50) [nM]	IC50 (Coxsackievirus B3 [4]) [nM]	IC50 (Coxsackievirus B3 [5]; [11]) [nM]	CC50 (HeLa) [nM]	IC50 (rhinovirus A2; [12]) [nM]	IC50 (rhinovirus B5)	IC50 (Coxsackievirus B3 [2])	IC50 (rhinovirus B5; [10]) [nM]	IC50 (Coxsackievirus B3 [5])	CC50 at 72 h [6] [nM]	IC50 (rhinovirus A2)	Activity [7]	inhibition zone (IZ) [8] [mm]	IC50 (Coxsackievirus B3 [3])	IC50 (rhinovirus B14)	IC50 (Coxsackievirus B3 [1]) [nM]
CN(C)C(=O)c1cc(CCCOc2ccc(-c3noc(C(F)(F)F)n3)cc2N)on1	4470	330	51600	14300	2080	27800	90800	18200	Not Active										
CN(C)C(=O)c1cc(CCCOc2ccc(-c3noc(C(F)(F)F)n3)cc2F)on1	25	50		1440	60	18500	20200	3770		Not Active	4040								
CCOC(=O)c1cc(CCCOc2ccc(-c3noc(C(F)(F)F)n3)cn2)on1	10300	1990							Not Active			Not Active	> 100000	Not Active					
Cc1cc(-c2noc(C(F)(F)F)n2)cc(C)c1OCCCc1cc(C(=O)N(C)C)no1	20	120	6330	1010	30		13200	120							Non-Toxic	0			
COc1cc(-c2noc(C(F)(F)F)n2)cc([N+](=O)[O-])c1OCCCc1cc(C(=O)N(C)C)no1	365	200		840	880	14500	25600	320	Not Active	Not Active									
CN(C)C(=O)c1cc(CCCOc2ccc(-c3noc(C(F)(F)F)n3)cc2)on1	458	40	27500	8110	20	10800	28000	4610			1740								
CN(C)C(=O)c1cc(CCCOc2ccc(-c3noc(C(F)(F)F)n3)cc2[N+](=O)[O-])on1	3	280	6460	30	1	1660	22500	670			7630				Non-Toxic	0			
COC(=O)c1cc(CCCOc2c(C)cc(-c3noc(C(F)(F)F)n3)cc2C)on1	60	370	20400	12800	1530	17900	35400	360	Not Active										
CNC(=O)c1cc(CCCOc2c(C)cc(-c3noc(C(F)(F)F)n3)cc2C)on1	60	20			370		> 100000	200		Not Active					Non-Toxic	0	Not Active		
CNC(=O)c1cc(CCCOc2ccc(-c3noc(C(F)(F)F)n3)cc2C(F)(F)F)on1	20			1040	60	14100	> 100000	960	Not Active	Not Active								Not Active	
COc1cc(-c2noc(C(F)(F)F)n2)ccc1OCCCc1cc(C(=O)N(C)C)no1	30	40	51700	1660	600	37800	68000	1970			3280								
CN(C)C(=O)c1cc(CCCOc2ccc(-c3noc(C(F)(F)F)n3)cc2C(F)(F)F)on1		6760	7180	540	160	2240	19200	320	Not Active						Non-Toxic	0			160
CCOC(=O)c1cc(CCCOc2ccc(-c3noc(C(F)(F)F)n3)cc2C)on1	62	520		1230	610	19000	35100		Not Active	Not Active				Not Active					

— ChEMBL document CHEMBL4765245 (Eur J Med Chem, 2020)
